Structures are written as SMILES.

The target in experiment [1] is Prothrombin (Homo sapiens, UniProt P00734). As to the kind of experiment: In vitro inhibitory activity against human thrombin.
In experiment [2] the target is Coagulation factor X (Homo sapiens, UniProt P00742). Nature of the experiment: In vitro inhibitory activity against human Coagulation factor X.
The species named for experiment [3] is Homo sapiens. As to the kind of experiment: Anti-coagulant activity in human plasma were evaluated with the plasma clotting time doubling concentration. Type of experiment: functional, cell-free.
In experiment [4] the test system is Rattus norvegicus. As to the kind of experiment: Ex vivo anti-fXa activity at 3 hr after oral administration of 30 mg/kg to rats perorally. Type of experiment: functional. A digest of the protocol: (§1)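 Male Wistar rats, fasted overnight, dosed by stomach tube with compound in 0.5% (w/v) methylcellulose; controls got vehicle alone. Blood drawn into trisodium citrate under halothane anaesthesia at set times, and platelet-poor plasma prepared.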

Experiment [5] deals with Rattus norvegicus. Nature of the experiment: Ex vivo anti-coagulant activity at 6 hr after oral administration of 30 mg/kg to rats perorally. Type of experiment: functional.
The test system of experiment [6] is Rattus norvegicus. As to the kind of experiment: Ex vivo anti-fXa activity at 1 hr after oral administration of 30 mg/kg to rats perorally. Type of experiment: functional. A digest of the protocol:
as §1

The subject of experiment [7] is Rattus norvegicus. As to the kind of experiment: Ex vivo anti-coagulant activity at 3 hr after oral administration of 30 mg/kg to rats perorally. Type of experiment: functional.
The test system of experiment [8] is Rattus norvegicus. As to the kind of experiment: Ex vivo anti-fXa activity at 6 hr after oral administration of 30 mg/kg to rats perorally. Type of experiment: functional. A digest of the protocol: as §1
The subject of experiment [9] is Rattus norvegicus. As to the kind of experiment: Ex vivo anti-coagulant activity at 1 hr after oral administration of 30 mg/kg to rats perorally. Type of experiment: functional.

Sequence of Coagulation factor X (P00742 41-179 limits assumed): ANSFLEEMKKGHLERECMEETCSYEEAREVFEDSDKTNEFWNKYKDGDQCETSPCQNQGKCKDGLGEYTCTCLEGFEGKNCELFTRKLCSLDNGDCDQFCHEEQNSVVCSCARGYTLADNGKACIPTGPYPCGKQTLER
Sequence of Coagulation factor X (P00742 235-488 limits assumed): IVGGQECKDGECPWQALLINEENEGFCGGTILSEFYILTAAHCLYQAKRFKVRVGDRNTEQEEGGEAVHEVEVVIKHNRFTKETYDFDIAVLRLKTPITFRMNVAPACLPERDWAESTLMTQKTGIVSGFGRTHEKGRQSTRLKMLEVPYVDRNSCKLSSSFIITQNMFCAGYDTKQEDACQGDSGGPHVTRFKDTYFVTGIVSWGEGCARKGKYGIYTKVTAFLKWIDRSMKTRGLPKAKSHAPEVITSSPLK

In general, IC50 refers to the concentration needed to halve the response being measured. For the molecule `C[N+]1(C)CCc2nc(C(=O)N3CCN(S(=O)(=O)c4ccc5cc(Cl)ccc5c4)CC3)sc2C1`, the figures for the IC50 in experiment [1] and in experiment [2] were 3200 nM and 7.8 nM, respectively. The molecule also gave a Concentration in experiment [3] of 0.8 µM.

Consider `CN1CCc2nc(C(=O)N3CCN(S(=O)(=O)c4ccc5cc(Cl)ccc5c4)CC3C(=O)NCC(=O)N3CCOCC3)sc2C1` (stereo not given), for which the results for the IC50 in experiment [1] and in [2] were 1000 nM and 25 nM, respectively. This molecule showed a Concentration in experiment [3] of 2.1 µM.

`CN1CCc2nc(C(=O)N3CCN(S(=O)(=O)c4ccc5cc(Cl)ccc5c4)CC3C(=O)NCc3ccccc3)sc2C1` (stereo not given): the IC50 turned out to be 1300 nM in experiment [1] and 640 nM in [2].

Molecule `CN1CCc2nc(C(=O)N3CCN(S(=O)(=O)c4ccc5cc(Cl)ccc5c4)CC3C(N)=O)sc2C1` (stereo not given) returned an IC50 in experiment [1] of 1000 nM. The Anti-fXa activity is recorded as 55.8% in experiment [4], 67.4% in experiment [6] and 24.7% in experiment [8]. The Prolongation effect was determined as 1.05 in experiment [5], 1.09 in experiment [7] and 1.13 in experiment [9]. The molecule further came in with a Concentration in [3] of 4.4 µM.

With `CC(C)NC(=O)C1CN(S(=O)(=O)c2ccc3cc(Cl)ccc3c2)CCN1C(=O)c1nc2c(s1)CN(C)CC2` (stereo not given), the figures for the IC50 in [1] and in experiment [2] were 820 nM and 45 nM, respectively. In experiment [3], this molecule returned a Concentration of 8.8 µM.

As to `O=C(c1nc2c(s1)CNCC2)N1CCN(S(=O)(=O)c2ccc3cc(Cl)ccc3c2)CC1`, the IC50 turned out to be 2900 nM in [1] and 60 nM in [2]. This molecule had a Concentration in [3] of 11.2 µM.

Take `CNC(=O)C1CN(S(=O)(=O)c2ccc3cc(Cl)ccc3c2)CCN1C(=O)c1nc2c(s1)CN(C)CC2` (stereo not given): the IC50 in experiment [1] came to 1350 nM; in experiment [2] it was 27 nM. In addition, the Anti-fXa activity in experiment [4] came to 73.7%; in experiment [6] it was 89.5%; in experiment [8], 23.5%. For the same molecule, the figures for the Prolongation effect in experiment [5], in experiment [7] and in [9] were 1.04, 1.14 and 1.35, respectively. In addition, the Concentration in experiment [3] amounted to 3 µM.

`CN1CCc2nc(C(=O)N3CCN(S(=O)(=O)c4ccc5cc(Cl)ccc5c4)CC3C(=O)NCC(N)=O)sc2C1` (stereo not given): the results for the IC50 in [1] and in [2] were 880 nM and 23 nM, respectively. Also, in [3], the Concentration came to 3.8 µM.

Take `CN1CCc2nc(C(=O)N3CCN(S(=O)(=O)c4ccc5cc(Cl)ccc5c4)CC3)sc2C1`: the figures for the IC50 in [1] and in experiment [2] were 560 nM and 22 nM, respectively. Moreover, the Concentration in [3] worked out at 6 µM.

Regarding `CN1CCc2nc(C(=O)N3CCN(S(=O)(=O)c4ccc5cc(Cl)ccc5c4)CC3C(=O)N(C)C)sc2C1` (stereo not given), the IC50 in experiment [1] is 6000 nM; in experiment [2], 130 nM. Further, the Concentration in experiment [3] was 7 µM.
